# Measurements: ChEMBL document CHEMBL3588850, “Multivalent Amino Sugars to Recognize Different TAR RNA Conformations” (Medchemcomm, 2014)
# Activity calls are given as the source filed them. The calls are words filed in the database; no cut-off is given here.
# Key:
# [1] = test system: Human immunodeficiency virus 1; assay: Induction of thermal stability changes in wild type HIV1 TAR RNA assessed as change in melting temperature using 1 molar equivalents of compound pre-incubated for 4 hrs at pH 6.8 at 4 degC before test by UV thermal denaturation assay
# [2] = test system: Human immunodeficiency virus 1; assay: Induction of thermal stability changes in HIV1 TAR RNA bulgeless mutant assessed as change in melting temperature using 1 molar equivalents of compound pre-incubated for 4 hrs at pH 6.8 at 4 degC before test by UV thermal denaturation assay
# How it was run: (§1)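 TAR RNA mutants at 1 μM/strand mixed with 1 or 2 molar equivalents of ligand in 100 mM KCl, 10 mM SC, 0.5 mM EDTA, pH 6.8, then held 4 h at 4 °C. Absorbance at 260 nm in 1 cm cuvettes, 15–100 °C, heating 0.3 °C/min. Tm taken from first-derivative plots and compared with the no-ligand sample.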
# [3] = test system: Human immunodeficiency virus 1; assay: Induction of thermal stability changes in HIV1 TAR RNA bulgeless tetraloop mutant assessed as change in melting temperature using 1 molar equivalents of compound pre-incubated for 4 hrs at pH 6.8 at 4 degC before test by UV thermal denaturation assay; how it was run: as §1
# [4] = test system: Human immunodeficiency virus 1; assay: Induction of thermal stability changes in HIV1 TAR RNA tetraloop mutant assessed as change in melting temperature using 1 molar equivalents of compound pre-incubated for 4 hrs at pH 6.8 at 4 degC before test by UV thermal denaturation assay; how it was run: as §1
# Nucleic Acid [5] = assay: Binding affinity to HIV1 TAR RNA bulgeless mutant at pH 6.8 by ethidium bromide displacement assay; type: nucleic-acid assay, Human immunodeficiency virus 1
# How it was run: (§2)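 Synthetic 2′-ACE-protected TAR RNA, deprotected, heated 98 °C 5 min, then ice-cooled 15 min. TAR RNA at 200 nM/strand with ethidium bromide 5 μM in 100 mM KCl, 10 mM SC, 0.5 mM EDTA, pH 6.8. Ligand added stepwise, ≤4% v/v. Excitation 545 nm, emission 580–660 nm, intensity at 610 nm normalized. IC50 from sigmoidal fit of fraction EtBr displaced vs log ligand; association constants from Scatchard analysis.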
# Nucleic Acid [6] = assay: Binding affinity to HIV1 TAR RNA bulgeless tetraloop mutant assessed as association constant at pH 6.8 by ethidium bromide displacement assay based Scatchard analysis method; type: nucleic-acid assay; conditions: Human immunodeficiency virus 1; how it was run: as §2
# [7] = test system: Human immunodeficiency virus 1; assay: Induction of thermal stability changes in HIV1 TAR RNA U3 bulge mutant assessed as change in melting temperature using 2 molar equivalents of compound pre-incubated for 4 hrs at pH 6.8 at 4 degC before test by UV thermal denaturation assay; how it was run: as §1
# Nucleic Acid [8] = assay: Binding affinity to wild type HIV1 TAR RNA at pH 6.8 by ethidium bromide displacement assay; type: nucleic-acid assay, Human immunodeficiency virus 1
# How it was run: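 TAR RNA (200 nM/strand) and EtBr (5 μM) in 100 mM KCl, 10 mM SC, 0.5 mM EDTA, pH 6.8, titrated with ligand aliquots (at most 4% v/v). Fluorescence excited at 545 nm and read at 610 nm. IC50 is the ligand concentration that displaces 50% of EtBr, taken from a sigmoidal fit of fraction displaced versus log ligand concentration.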
# Nucleic Acid [9] = assay: Binding affinity to HIV1 TAR RNA bulgeless tetraloop mutant at pH 6.8 by ethidium bromide displacement assay; type: nucleic-acid assay, Human immunodeficiency virus 1; how it was run: as §2
# [10] = test system: Human immunodeficiency virus 1; assay: Induction of thermal stability changes in HIV1 TAR RNA tetraloop mutant assessed as change in melting temperature using 2 molar equivalents of compound pre-incubated for 4 hrs at pH 6.8 at 4 degC before test by UV thermal denaturation assay; how it was run: as §1
# Nucleic Acid [11] = assay: Binding affinity to HIV1 TAR RNA tetraloop mutant at pH 6.8 by ethidium bromide displacement assay; type: nucleic-acid assay, Human immunodeficiency virus 1; how it was run: as §2
# [12] = test system: Human immunodeficiency virus 1; assay: Induction of thermal stability changes in wild type HIV1 TAR RNA assessed as change in melting temperature using 2 molar equivalents of compound pre-incubated for 4 hrs at pH 6.8 at 4 degC before test by UV thermal denaturation assay
# Nucleic Acid [13] = assay: Binding affinity to HIV1 TAR RNA bulgeless mutant assessed as association constant at pH 6.8 by ethidium bromide displacement assay based Scatchard analysis method; type: nucleic-acid assay; conditions: Human immunodeficiency virus 1; how it was run: as §2
# [14] = test system: Human immunodeficiency virus 1; assay: Induction of thermal stability changes in HIV1 TAR RNA U3 bulge mutant assessed as change in melting temperature using 1 molar equivalents of compound pre-incubated for 4 hrs at pH 6.8 at 4 degC before test by UV thermal denaturation assay; how it was run: as §1
# Nucleic Acid [15] = assay: Induction of conformational changes in HIV1 TAR RNA tetraloop mutant assessed as changes in 260 to 270 nm region using 1 molar equivalents of compound at pH 6.8 by CD spectroscopy; type: nucleic-acid assay; conditions: Human immunodeficiency virus 1
# How it was run: (§3)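 Spectra recorded before and after adding 1 molar equivalent ligand (≤1% v/v, in buffer). Scan 325–200 nm at 500 nm/min, 1 nm bandwidth, 1 cm cuvette, 20 °C. Each spectrum is the average of 10 scans; ΔCD plotted.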
# Nucleic Acid [16] = assay: Binding affinity to HIV1 TAR RNA U3 bulge mutant at assessed as association constant at pH 6.8 by ethidium bromide displacement assay based Scatchard analysis method; type: nucleic-acid assay; conditions: Human immunodeficiency virus 1; how it was run: as §2
# Nucleic Acid [17] = assay: Binding affinity to wild type HIV1 TAR RNA assessed as association constant at pH 6.8 by ethidium bromide displacement assay based Scatchard analysis method; type: nucleic-acid assay; conditions: Human immunodeficiency virus 1
# How it was run: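 Ethidium bromide displacement: 5 μM EtBr with TAR RNA at 200 nM/strand (under 20% of EtBr bound) in 100 mM KCl, 10 mM SC, 0.5 mM EDTA, pH 6.8. Ligand added in concentrated aliquots, at most 4% v/v. Excitation 545 nm, emission 580–660 nm, intensity at 610 nm. Association constant obtained by Scatchard analysis of the titration data.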
# Nucleic Acid [18] = assay: Binding affinity to HIV1 TAR RNA tetraloop mutant assessed as induction of imino chemical shifts changes by NMR spectroscopy; type: nucleic-acid assay; conditions: Human immunodeficiency virus 1
# Nucleic Acid [19] = assay: Induction of conformational changes in HIV1 TAR RNA bulgeless tetraloop mutant assessed as changes in 260 to 270 nm region using 1 molar equivalents of compound at pH 6.8 by CD spectroscopy; type: nucleic-acid assay; conditions: Human immunodeficiency virus 1; how it was run: as §3
# Nucleic Acid [20] = assay: Binding affinity to wild type HIV1 TAR RNA assessed as induction of chemical shifts changes of GH1 and UH3 regions by NMR spectroscopy; type: nucleic-acid assay; conditions: Human immunodeficiency virus 1
# How it was run: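 Imino-region 1D 1H jump-return echo spectra recorded at 298 K on an 850 MHz instrument with a cryoprobe, with increasing amounts of ligand added.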
# Nucleic Acid [21] = assay: Induction of conformational changes in HIV1 TAR RNA U3 bulge mutant aassessed as changes in 260 to 270 nm region using 1 molar equivalents of compound at pH 6.8 by CD spectroscopy; type: nucleic-acid assay; conditions: Human immunodeficiency virus 1; how it was run: as §3
# Nucleic Acid [22] = assay: Induction of conformational changes in HIV1 TAR RNA bulgeless mutant assessed as changes in 210 to 220 nm region using 1 molar equivalents of compound at pH 6.8 by CD spectroscopy; type: nucleic-acid assay; conditions: Human immunodeficiency virus 1; how it was run: as §3
# Nucleic Acid [23] = assay: Induction of conformational changes in wild type HIV1 TAR RNA assessed as changes in 210 to 220 nm region using 1 molar equivalents of compound at pH 6.8 by CD spectroscopy; type: nucleic-acid assay; conditions: Human immunodeficiency virus 1
# Nucleic Acid [24] = assay: Induction of conformational changes in HIV1 TAR RNA bulgeless mutant assessed as induction of red shift in CD spectra region using 1 molar equivalents of compound at pH 6.8 by CD spectroscopy; type: nucleic-acid assay; conditions: Human immunodeficiency virus 1; how it was run: as §3
# Nucleic Acid [25] = assay: Induction of conformational changes in HIV1 TAR RNA bulgeless mutant assessed as changes in 260 to 270 nm region using 1 molar equivalents of compound at pH 6.8 by CD spectroscopy; type: nucleic-acid assay; conditions: Human immunodeficiency virus 1; how it was run: as §3
# Nucleic Acid [26] = assay: Induction of conformational changes in wild type HIV1 TAR RNA assessed as increase in intensity in 265 nm region using 1 molar equivalents of compound at pH 6.8 by CD spectroscopy; type: nucleic-acid assay; conditions: Human immunodeficiency virus 1
# Nucleic Acid [27] = assay: Induction of conformational changes in HIV1 TAR RNA U3 bulge mutant aassessed as changes in 210 to 220 nm region using 1 molar equivalents of compound at pH 6.8 by CD spectroscopy; type: nucleic-acid assay; conditions: Human immunodeficiency virus 1; how it was run: as §3
# Nucleic Acid [28] = assay: Binding affinity to HIV1 TAR RNA tetraloop mutant assessed as association constant at pH 6.8 by ethidium bromide displacement assay based Scatchard analysis method; type: nucleic-acid assay; conditions: Human immunodeficiency virus 1; how it was run: as §2
# Nucleic Acid [29] = assay: Induction of conformational changes in HIV1 TAR RNA tetraloop mutant assessed as induction of red shift in CD spectra region using 1 molar equivalents of compound at pH 6.8 by CD spectroscopy; type: nucleic-acid assay; conditions: Human immunodeficiency virus 1; how it was run: as §3
# Nucleic Acid [30] = assay: Induction of conformational changes in HIV1 TAR RNA bulgeless tetraloop mutant assessed as induction of red shift in CD spectra region using 1 molar equivalents of compound at pH 6.8 by CD spectroscopy; type: nucleic-acid assay; conditions: Human immunodeficiency virus 1; how it was run: as §3
# Nucleic Acid [31] = assay: Induction of conformational changes in HIV1 TAR RNA bulgeless tetraloop mutant assessed as changes in 210 to 220 nm region using 1 molar equivalents of compound at pH 6.8 by CD spectroscopy; type: nucleic-acid assay; conditions: Human immunodeficiency virus 1; how it was run: as §3
# Nucleic Acid [32] = assay: Induction of conformational changes in HIV1 TAR RNA U3 bulge mutant assessed as induction of red shift in CD spectra region using 1 molar equivalents of compound at pH 6.8 by CD spectroscopy; type: nucleic-acid assay; conditions: Human immunodeficiency virus 1; how it was run: as §3
# Nucleic Acid [33] = assay: Binding affinity to HIV1 TAR RNA U3 bulge mutant at pH 6.8 by ethidium bromide displacement assay; type: nucleic-acid assay, Human immunodeficiency virus 1; how it was run: as §2
# Nucleic Acid [34] = assay: Induction of conformational changes in HIV1 TAR RNA tetraloop mutant assessed as changes in 210 to 220 nm region using 1 molar equivalents of compound at pH 6.8 by CD spectroscopy; type: nucleic-acid assay; conditions: Human immunodeficiency virus 1; how it was run: as §3
smiles,measurement,setting,value
NC[C@@H]1O[C@H](O[C@H]2[C@@H](O)[C@H](O[C@@H]3[C@@H](O)[C@H](N)C[C@H](N)[C@H]3O[C@H]3O[C@H](CN)[C@@H](O)[C@H](O)[C@H]3N)O[C@@H]2CO)[C@H](N)[C@@H](O)[C@@H]1O [FRAMYCETIN],ΔTm,[1],0.2 °C
same,ΔTm,[2],1 °C
same,ΔTm,[3],0 °C
same,ΔTm,[4],1 °C
same,IC50,Nucleic Acid [5],150 nM
same,K,Nucleic Acid [6],1.6 ×10⁷ /M
same,ΔTm,[7],1 °C
same,IC50,Nucleic Acid [8],378 nM
same,IC50,Nucleic Acid [9],192 nM
same,ΔTm,[10],1 °C
same,IC50,Nucleic Acid [11],684 nM
same,ΔTm,[12],0.5 °C
same,K,Nucleic Acid [13],3 ×10⁷ /M
same,ΔTm,[14],0 °C
NC[C@@H]1O[C@H](O[C@H]2[C@@H](O)[C@H](O[C@@H]3[C@@H](O)[C@H](N)C[C@H](N)[C@H]3O[C@H]3O[C@H](CN)[C@@H](O)[C@H](O)[C@H]3N)O[C@@H]2Cn2cc(COCc3cn(C[C@H]4O[C@@H](O[C@@H]5[C@@H](O)[C@H](N)C[C@H](N)[C@H]5O[C@H]5O[C@H](CN)[C@@H](O)[C@H](O)[C@H]5N)[C@H](O)[C@@H]4O[C@H]4O[C@@H](CN)[C@@H](O)[C@H](O)[C@H]4N)nn3)nn2)[C@H](N)[C@@H](O)[C@@H]1O,Activity,Nucleic Acid [15],Active
same,K,Nucleic Acid [16],1.6 ×10⁷ /M
same,K,Nucleic Acid [17],1.2 ×10⁸ /M
same,Activity,Nucleic Acid [18],Active
same,Activity,Nucleic Acid [19],Active
same,Activity,Nucleic Acid [20],Dose-dependent effect
same,ΔTm,[1],10.2 °C
same,Activity,Nucleic Acid [21],Active
same,ΔTm,[2],5 °C
same,Activity,Nucleic Acid [22],inactive
same,ΔTm,[3],> 5 °C
same,Activity,Nucleic Acid [23],Active
same,ΔTm,[4],6 °C
same,Activity,Nucleic Acid [24],Active
same,Activity,Nucleic Acid [25],Active
same,Activity,Nucleic Acid [26],inactive
same,K,Nucleic Acid [6],2.3 ×10⁸ /M
same,Activity,Nucleic Acid [27],Active
same,K,Nucleic Acid [28],2.7 ×10⁷ /M
same,Activity,Nucleic Acid [29],Active
same,IC50,Nucleic Acid [8],112 nM
same,Activity,Nucleic Acid [30],Active
same,Activity,Nucleic Acid [31],inactive
same,Activity,Nucleic Acid [32],Active
same,IC50,Nucleic Acid [9],122 nM
same,IC50,Nucleic Acid [33],186 nM
same,Activity,Nucleic Acid [34],inactive
same,IC50,Nucleic Acid [11],156 nM
same,K,Nucleic Acid [13],7.5 ×10⁷ /M
same,ΔTm,[14],8.5 °C
